LEDGF integ inh = blocks HIV-1 LEDGF/p75-dependent DNA integration | TR-FRET IN-LEDGF/p75 DNA integration, Eu/Cy5 | inhibition, % at 3.7 µM | 0.64% of 370,000 active;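 active means inhibition above the screen-wide mean plus 3 SD, cut at about 13% in these data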;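 further: signal is the Cy5 over europium emission ratio at 671 and 618 nm; 0% = plate median of compound wells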
NSD2 HMT inh = NSD2 (human) methyltransferase inhibition; 0.54% of 310,000 active; inhibition, % at 12.5 µM; O96028; NSD2 peptide methylation, AlphaScreen, 120 min; in the data active means inhibition above about 50%
TDP2 inh = TDP2 (human) inhibition, absorbance primary screen; O95551; recombinant TDP2, T5PNP hydrolysis, p-nitrophenol absorbance 415 nm; inhibition, % at 12.8 µM; 0.34% of 370,000 active; AID 720702;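 active means inhibition above the mean of all tested compounds plus 3 SD, set per campaign, cut at about 25% in these data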;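 further: 0% = DMSO with enzyme and 100% = buffer with substrate but no TDP2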
Target sequence (O95551 whole entry, looked up): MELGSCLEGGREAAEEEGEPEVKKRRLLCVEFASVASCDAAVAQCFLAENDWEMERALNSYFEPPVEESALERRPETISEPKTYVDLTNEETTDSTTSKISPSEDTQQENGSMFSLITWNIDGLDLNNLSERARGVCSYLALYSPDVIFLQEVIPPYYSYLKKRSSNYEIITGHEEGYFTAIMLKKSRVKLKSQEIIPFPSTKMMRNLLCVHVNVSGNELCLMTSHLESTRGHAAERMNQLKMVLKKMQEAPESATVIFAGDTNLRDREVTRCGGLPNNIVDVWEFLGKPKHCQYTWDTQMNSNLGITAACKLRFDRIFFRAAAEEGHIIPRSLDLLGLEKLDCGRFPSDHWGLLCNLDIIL
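Assay system: Recombinant human TDP2 | Quantity: 120 nM TDP2 per well | Incubation: 2 h at 37 °C | Signal: Epi absorbance | Evaluation: Percent inhibition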
Casp6 inh = inhibitors of human caspase-6; 0.53% of 350,000 active; inhibition, % at 12.5 µM; AID 686996; purified caspase-6, Z-VEID-R110 cleavage fluorescence; P55212;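 active means mean inhibition across replicates at least about 35%, with every replicate also reaching that limit, limit read from the data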;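 further: 0% = median of neutral control wells and 100% = no fluorescence left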
Target sequence (P55212 24-179 limits assumed): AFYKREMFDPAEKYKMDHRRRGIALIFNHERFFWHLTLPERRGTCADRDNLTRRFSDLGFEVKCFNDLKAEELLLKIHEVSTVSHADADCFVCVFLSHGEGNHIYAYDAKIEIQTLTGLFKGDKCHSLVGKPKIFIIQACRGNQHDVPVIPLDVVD
Target sequence (P55212 194-293 limits assumed): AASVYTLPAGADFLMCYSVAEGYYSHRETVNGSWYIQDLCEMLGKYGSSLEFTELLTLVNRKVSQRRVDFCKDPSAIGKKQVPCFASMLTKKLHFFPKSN
MBD2 inh = inhibitors of human MBD2 binding to methylated oligonucleotide | Q9UBB5 | TR-FRET | inhibition, % at 4.4 µM | 0.31% of 370,000 active; in the data active means inhibition above about 13%
UHRF1 MBD2 ctr = UHRF1 methyl-DNA binding inhibition. UHRF1 binding to methylated oligo, TR-FRET. 0.75% of 370,000 active. inhibition, % at 4.4 µM. AID 687016; in the data active means inhibition above about 21%;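 further: UHRF1 SRA domain binding a hemimethylated CpG hairpin DNA probe; 0% = median of test compound wells and 100% = reference inhibitor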
* = called active by the depositor; nt = no result given. Only some compounds are listed: those with a hit (about 1.8% of all), similar ones and a draw of the others.

SMILES | LEDGF integ inh | NSD2 HMT inh | TDP2 inh | Casp6 inh | MBD2 inh | UHRF1 MBD2 ctr
CC(C)CNC(=O)COC(=O)c1c2c(nc3ccccc13)/C(=C\c1cccs1)CC2 | 4.7 | -2.7 | 4.2 | -0.2 | 4.8 | -1.9
CC(C)Cn1c(N)c(C(=O)COC(=O)c2ccc(O)cc2)c(=O)n(C)c1=O | 2.8 | -0.3 | -1.5 | 0.9 | 4.3 | 0.6
Cc1ccc2cc(N)ccc2n1 | -5.6 | 13.9 | -4.2 | 61.5* | -6.8 | -0.6
CCS(=O)(=O)N1CC2(C1)[C@H](c1ccccc1)[C@H](CO)N2C(=O)C1CC1 | nt | nt | nt | -1.5 | nt | nt
O=C(CCCN1C(=O)/C(=C\c2cccs2)SC1=S)Nc1ccc(C(=O)O)cc1 | -1.6 | 13.1 | 1.1 | 1.4 | 9.1 | 0.6
C[C@@H]1CN([C@@H](C)CO)C(=O)c2cc(C#Cc3ccncc3)cnc2O[C@H]1CN(C)C(=O)c1ccccc1F | nt | nt | nt | 1.9 | nt | nt
CC(=O)Nc1ccc2c(c1)C(=O)N(C)[C@H]1CC[C@@H](CC(=O)NCc3ccccc3)O[C@H]1CO2 | nt | nt | nt | -0.2 | nt | nt
COC(=O)[C@H](C(C)C)N(CCCc1cn(CC2CCCCC2)nn1)S(=O)(=O)c1ccc(F)cc1Br | 8.5 | nt | -12.1 | nt | -5.1 | 9.6
COc1cc(NC(=O)COC(=O)CNC(=O)c2ccc(Cl)cc2)c(C)cc1[N+](=O)[O-] | -1.5 | 0.9 | 1.4 | nt | -1.9 | 2.8
C[C@H](CO)N1C[C@H](C)[C@@H](CN(C)C(=O)NC2CCCC2)Oc2ncc(-c3ccccc3)cc2C1=O | nt | nt | nt | 3.0 | nt | nt
O=C(Nc1cc(F)ccc1F)N1CCCCN2[C@H](C1)[C@@H](c1ccc(-c3ccccc3)cc1)[C@@H]2CO | nt | nt | nt | -0.5 | nt | nt
CC(C)CNC(=O)c1cccc2c(-c3ccc(F)c(F)c3)coc12 | -3.8 | -1.4 | 1.1 | 54.7* | 0.3 | -0.3
O=C(C1CCOCC1)N1C[C@@H]2[C@H](c3ccccc31)[C@@H](CO)N2C(=O)Nc1cccc(F)c1 | nt | nt | nt | -1.4 | nt | nt
CCOC(=O)C1=C(C)N(C)C(C)=C(C(=O)OCC)C1c1ccc(Cl)cc1 | -1.0 | 1.4 | -6.4 | 5.5 | 6.2 | 26.0*
CCc1ccc2nc(Nc3ccc(OC)cc3OC)c(C#N)cc2c1 | 10.5 | -9.1 | -10.3 | nt | 3.2 | 22.3*
C[C@H]1CN([C@@H](C)CO)C(=O)c2cc(NC(=O)Nc3ccc(F)cc3)ccc2O[C@@H]1CN(C)Cc1ccc(Oc2ccccc2)cc1 | nt | nt | nt | 1.5 | nt | nt
COc1ccc(CN(C)C[C@@H]2OCCCC[C@@H](C)Oc3ccc(NS(=O)(=O)c4cn(C)cn4)cc3C(=O)N([C@H](C)CO)C[C@@H]2C)cc1 | nt | nt | nt | -0.5 | nt | nt
COc1ccc(-c2ccc3c(c2)O[C@@H](CN(C)Cc2cccnc2)[C@@H](C)CN([C@H](C)CO)S3(=O)=O)cc1 | nt | nt | nt | -5.2 | nt | nt
CO[C@H]1CN(C)C(=O)c2ccc(NC(=O)c3cc(C)on3)cc2OC[C@H](C)N(C(C)=O)C[C@H]1C | nt | nt | nt | 0.5 | nt | nt
O=C1Nc2cccnc2N(C(=O)CCl)c2ccccc21 | -0.5 | 11.8 | 3.1 | 47.5* | -2.7 | 0.3
O=c1[nH]c2ccc(F)cc2[nH]c1=O | 0.2 | 0.3 | 18.9 | 41.9* | 0.3 | -3.2
C[C@@H]1CN([C@@H](C)CO)C(=O)c2cc(NC(=O)CCCN(C)C)ccc2O[C@@H](C)CCCCO[C@@H]1CN(C)C(=O)Cc1ccccc1 | nt | nt | nt | -18.9 | nt | nt
O=C(COC(=O)c1ccc(S(=O)(=O)NCc2ccco2)cc1)Nc1ccc(Cl)cn1 | -0.4 | 1.1 | 3.5 | 46.1* | 4.7 | 8.4
CC(Sc1nnc(Cc2ccccc2)o1)C(=O)NC1(C#N)CCCCC1 (centres undefined) | -10.0 | -2.4 | -1.9 | -1.4 | 2.0 | 24.2*
O=C(NC1CCCC1)c1n[nH]c2ccccc12 | -1.9 | -1.2 | 7.7 | -3.0 | -4.6 | 45.4*
SMILES | LEDGF integ inh | NSD2 HMT inh | TDP2 inh | Casp6 inh | MBD2 inh | UHRF1 MBD2 ctr
C/C(=N\NC(=O)c1ccccc1O)c1ccc(NC(=O)Cc2ccccc2)cc1 | -0.1 | 1.8 | -1.9 | 36.0* | -4.0 | -2.1
C[C@@H]1CN([C@@H](C)CO)C(=O)c2cccc(NC(=O)Nc3ccc(F)cc3)c2O[C@H]1CN(C)Cc1ccccc1 | nt | nt | nt | 1.6 | nt | nt
COc1ccc(S(N)(=O)=O)cc1C(N)=O | -3.6 | -4.4 | -10.0 | 8.0 | 10.1 | 21.5*
O=C(Nc1cccc2cccnc12)c1cccnc1 | 1.4 | -4.1 | 3.3 | 3.0 | -1.2 | -5.1
CNC(=O)c1cc(Cl)c(OC)c(OC)c1 | 0.1 | -0.6 | 5.5 | 3.4 | 3.4 | 4.6
O=C(c1nc2ccccn2c1CN1CCCC(c2nc3ccccc3o2)C1)N1CCCC1 (centres undefined) | -0.6 | -3.4 | 2.4 | 51.1* | -6.0 | 0.2
O=C(OCc1ccccc1)N1CCCC2CC1c1ccccc12 (centres undefined) | 0.4 | nt | 0.1 | 53.8* | -5.7 | -3.9
COc1ccc(NC(=O)N[C@@H]2CC[C@H](CC(=O)NC3CCCCC3)O[C@@H]2CO)cc1 | nt | nt | nt | -1.3 | nt | nt
Cc1nc(C/C(=N\N)c2ccc(O)cc2O)cs1 | -2.0 | 0.0 | 8.6 | 2.1 | 1.8 | -4.5
c1ccc(Cc2ccc(OCCN3CCOCC3)cc2)cc1 | -3.0 | 3.0 | 0.3 | -1.6 | 3.0 | 1.9
O=C(N/N=C\c1cc2c(cc1[N+](=O)[O-])OCO2)c1cccs1 | -1.4 | 1.2 | 4.2 | 2.7 | -1.9 | -5.7
Cc1cc(C)c2nc(NNC(=O)c3ccc(S(=O)(=O)N4CC(C)CC(C)C4)cc3)sc2c1 (centres undefined) | 14.9* | nt | -10.8 | -2.8 | 5.0 | -2.4
CCCCN(CC)c1nc(N)c2c(N)nc(OCC)cc2c1C#N | -0.9 | 22.2 | -9.8 | nt | -3.7 | 38.5*
O=C(Nc1ccccc1)N1CCCCN2[C@H](C1)[C@@H](c1ccc(C#Cc3cccnc3)cc1)[C@@H]2CO | nt | nt | nt | -1.1 | nt | nt
CC(=O)OCC1=C(C(=O)O)N2C(=O)C(NC(=O)c3ccc(F)cc3)C2SC1 (centres undefined) | -0.2 | 2.2 | 0.6 | 4.2 | 1.3 | -1.5
O=C(Oc1c(CN2CCOCC2)cc(Cl)c2cccnc12)c1ccccc1F | -3.7 | 1.6 | -7.9 | -1.8 | 12.5 | 22.5*
COc1cccc(N(CC(=O)NCCSc2ccc(Cl)cc2)S(C)(=O)=O)c1 | 4.9 | -2.7 | 22.2 | -0.7 | 9.7 | 27.1*
C[C@@H]1CN([C@@H](C)CO)C(=O)c2cc(NS(=O)(=O)c3ccccc3)ccc2O[C@@H](C)CCCCO[C@@H]1CN(C)S(=O)(=O)c1cn(C)cn1 | nt | nt | nt | -2.2 | nt | nt
Cc1ccc(S(=O)(=O)N2CCC(C(=O)OCC(=O)NCCc3ccccc3)CC2)cc1C | -0.2 | -0.9 | 7.2 | 4.8 | -6.1 | 39.9*
CC(C)n1nnnc1-c1ccc(Cl)cc1 | 3.3 | -1.7 | -6.8 | 3.7 | 1.8 | 20.9*
